Assay results reported in ChEMBL document CHEMBL3877272, “Synthesis and anti-mitotic activity of 6,7-dihydro-4H-isothiazolo[4,5-b]pyridin-5-ones: In vivo and cell-based studies” (Eur J Med Chem, 2017).
pIC50: −log10 of the molar value. The source made the active and inactive calls.

What was measured:
[1] = tested on: Paracentrotus lividus; assay: Antimitotic activity in sea urchin embryo assessed as cleavage arrest exposed 8 to 15 mins after fertilization 45 to 55 mins before first mitotic cycle completion measured at 2.5 to 5.5 hrs post dose; format: functional
Summary of the method: (§1)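 Paracentrotus lividus eggs, fertilized in filtered seawater, cultured as monolayer (up to 2000 embryos/mL) at room temperature. Exposed 8–15 min post-fertilization to 2-fold decreasing concentrations (DMSO stock diluted in EtOH; final DMSO ≤0.05%, EtOH ≤1%). Cleavage alteration scored at 8-cell, arrest at early blastula stage (2.5–5.5 h). Effective threshold concentration reported; duplicate measurements.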

[2] = tested on: Paracentrotus lividus; assay: Antimitotic activity in early pluteus stage of sea urchin embryo assessed as growth inhibition of skeletal spicules at 1 uM; format: functional, tissue-based; conditions: Spicule
Summary of the method: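 P. lividus embryos (gametes by intracoelomic 0.5 M KCl, fertilized in filtered seawater, room temperature, paddle agitation 60 rpm); compound from 10 mM DMSO stock diluted 10-fold in 96% EtOH; growth of skeletal spicules scored by light microscopy at early pluteus stage.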

[3] = tested on: Paracentrotus lividus; assay: Antimitotic activity in sea urchin embryo assessed as cleavage alteration exposed 8 to 15 mins after fertilization 45 to 55 mins before first mitotic cycle completion measured at 2.5 to 5.5 hrs post dose; format: functional; summary of the method: as §1
[4] = Antiproliferative activity against human NCI60 cells at 10 uM after 48 hrs by SRB assay relative to control; format: functional; conditions: NCI60, 48 h, read-out: GI
[5] = tested on: Paracentrotus lividus; assay: Antimitotic activity in sea urchin free-swimming blastulae assessed as microtubule destabilization by measuring embryo spinning exposed 8 to 10 hrs after fertilization measured after 15 mins to 20 hrs; format: functional, Blastula
Summary of the method: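 Free-swimming P. lividus blastulae just after hatching (8–10 h post-fertilization) from same culture, exposed in seawater to 2-fold decreasing concentrations (DMSO stock diluted in EtOH). Settling to well bottom with rapid spinning around animal-vegetal axis scored by light microscopy over 15 min–20 h. Effective threshold concentration; duplicate measurements.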

[6] = Solubility in seawater assessed as micro-crystal formation at 4 uM by light microscopy; format: physicochemical
Summary of the method: (§2)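 Compound from 10 mM DMSO stock diluted 10-fold in 96% EtOH, added to seawater with sea urchin embryos; microcrystal formation checked by light microscopy.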

[7] = tested on: Paracentrotus lividus; assay: In vivo microtubule destabilizing activity in sea urchin embryo assessed as tuberculate egg formation exposed 8 to 15 mins after fertilization 45 to 55 mins before first mitotic cycle completion measured at 2.5 to 5.5 hrs post dose; format: functional
Summary of the method: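 Paracentrotus lividus eggs from KCl-induced spawning, fertilized and cultured in filtered seawater at room temperature, up to 2000 embryos/mL. Compounds came from 10 mM DMSO stocks diluted 10-fold in 96% EtOH; tolerated solvent limits were 0.05% DMSO and 1% EtOH. Eggs were exposed to 2-fold decreasing concentrations and scored by light microscopy. The result is the effective threshold concentration, measured in duplicate.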

[8] = Antiproliferative activity against human NCI60 cells measured after 48 hrs by SRB assay; format: functional; conditions: NCI60, 48 h
[9] = Cell cycle arrest in human MDA-MB-468 cells assessed as accumulation in sub-G1 phase at 1 uM measured after 24 hrs by DNA dye based flow cytometry; format: functional
Summary of the method: (§3)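 Cells exposed to 1 µM compound or 0.1% DMSO for 24 h; stained with bivariate cell cycle kit (DNA dye); Sub-G1, G1, S and G2/M fractions by flow cytometry as mean percentage with standard error; two independent experiments in duplicate.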

[10] = Antiproliferative activity against human MDA-MB-435 cells measured after 96 hrs by Celltiter-Glo assay; format: functional, cell-based; conditions: MDA-MB-435, 96 h
Summary of the method: (§4)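 Cells plated 24 h, then treated 96 h with 0.1% DMSO or concentrations […]; growth by CellTiter-Glo luminescence, normalized to DMSO control; IC50 from dose–response curves by logistic nonlinear regression; mean of three independent experiments.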

[11] = Cell cycle arrest in human NCI-H1975 cells assessed as accumulation in sub-G1 phase at 1 uM measured after 24 hrs by DNA dye based flow cytometry; format: functional; summary of the method: as §3
[12] = Antiproliferative activity against human adriamycin-resistant MOR cells measured after 3 days by Celltiter-Glo assay; format: functional, cell-based; conditions: 72 h
Summary of the method: (§5)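 Cells in ATCC-recommended medium, STR-authenticated, mycoplasma-tested; 3-day exposure to varying concentrations; viability by CellTiter-Glo luminescence normalized to DMSO control; IC50 from logistic nonlinear regression; mean of three independent experiments.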

[13] = Antiproliferative activity against human TOV112D cells measured after 96 hrs by Celltiter-Glo assay; format: functional, cell-based; summary of the method: as §4
[14] = Antiproliferative activity against human NCI-H1975 cells measured after 96 hrs by Celltiter-Glo assay; format: functional, cell-based; conditions: NCI-H1975, 96 h; summary of the method: as §4
[15] = Antiproliferative activity against human A2780cis cells measured after 3 days by Celltiter-Glo assay; format: functional, cell-based; conditions: A2780cisR, 72 h; summary of the method: as §5
[16] = Cell cycle arrest in human NCI-H1975 cells assessed as reduction in G1 phase at 1 uM measured after 24 hrs by DNA dye based flow cytometry; format: functional; summary of the method: as §3
[17] = Antiproliferative activity against human MDA-MB-468 cells measured after 48 hrs by SRB assay; format: functional, cell-based; conditions: MDA-MB-468, 48 h
[18] = Antiproliferative activity against human A2780/ADR cells measured after 3 days by Celltiter-Glo assay; format: functional, cell-based; conditions: 72 h; summary of the method: as §5
[19] = Antiproliferative activity against human MDA-MB-DYT2 cells measured after 96 hrs by Celltiter-Glo assay; format: functional, cell-based; summary of the method: as §4
[20] = Cell cycle arrest in human NCI-H1975 cells assessed as accumulation in G2/M phase at 1 uM measured after 24 hrs by DNA dye based flow cytometry (reference value: 20%); format: functional; summary of the method: as §3
[21] = Antiproliferative activity against human MDA-MB-435 cells measured after 48 hrs by SRB assay; format: functional, cell-based; conditions: MDA-MB-435, 48 h
[22] = Antiproliferative activity against human A2780 cells measured after 3 days by Celltiter-Glo assay; format: functional, cell-based; conditions: A2780, 72 h; summary of the method: as §5
[23] = Antiproliferative activity against human MDA-MB-231 cells measured after 96 hrs by Celltiter-Glo assay; format: functional, cell-based; conditions: MDA-MB-231, 96 h; summary of the method: as §4
[24] = Cell cycle arrest in human MDA-MB-468 cells assessed as reduction in G1 phase at 1 uM measured after 24 hrs by DNA dye based flow cytometry; format: functional; summary of the method: as §3
[25] = Cell cycle arrest in human MDA-MB-468 cells assessed mitotic index by measuring level of phospho-histone H3 positive cells at 1 uM measured after 24 hrs by DNA dye based flow cytometry (reference value: 2.18); format: functional
[26] = Cell cycle arrest in human NCI-H1975 cells assessed mitotic index by measuring level of phospho-histone H3 positive cells at 1 uM measured after 24 hrs by DNA dye based flow cytometry (reference value: 1.9); format: functional
[27] = Cell cycle arrest in human MDA-MB-468 cells assessed as reduction in S phase at 1 uM measured after 24 hrs by DNA dye based flow cytometry; format: functional; summary of the method: as §3
[28] = Antiproliferative activity against human MDA-MB-468 cells measured after 96 hrs by Celltiter-Glo assay; format: functional, cell-based; conditions: MDA-MB-468, 96 h; summary of the method: as §4
[29] = tested on: NCI-H1975; assay: Induction of microtubule disintegration in human NCI-H1975 cells at 1 uM measured upto 24 hrs by Hoechst staining-based laser scanning microscopic method; format: cell-based
Summary of the method: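 NCI-H1975 cells, 0.1% DMSO or 1 µM compound for 6, 16 and 24 h; paraformaldehyde-fixed, Triton-permeabilized, BSA-blocked, anti-β-tubulin (1:1000, overnight 4 °C) with Alexa Fluor 647 secondary, Hoechst nuclear counterstain; laser scanning confocal imaging.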

[30] = Antiproliferative activity against human Caov3 cells measured after 96 hrs by Celltiter-Glo assay; format: functional, cell-based; conditions: Caov-3, 96 h; summary of the method: as §4
[31] = Antiproliferative activity against human MOR cells measured after 3 days by Celltiter-Glo assay; format: functional, cell-based; conditions: 72 h; summary of the method: as §5
[32] = Antiproliferative activity against human MOR/CPR cells measured after 3 days by Celltiter-Glo assay; format: functional, cell-based; conditions: 72 h; summary of the method: as §5
[33] = Cell cycle arrest in human NCI-H1975 cells assessed as reduction in S phase at 1 uM measured after 24 hrs by DNA dye based flow cytometry; format: functional; summary of the method: as §3
[34] = Solubility in DMSO; format: physicochemical
[35] = Solubility in seawater assessed as micro-crystal formation at 2 uM by light microscopy; format: physicochemical; summary of the method: as §2
[36] = Antiproliferative activity against human NCI/ADR-RES cells measured after 3 to 4 days by Celltiter-Glo luminescent cell viability assay; format: functional
[37] = Antiproliferative activity against human OVCAR8 cells measured after 3 to 4 days by Celltiter-Glo luminescent cell viability assay; format: functional; conditions: OVCAR-8
[38] = Solubility in seawater assessed as micro-crystal formation at 1 uM by light microscopy; format: physicochemical; summary of the method: as §2

SMILES: COc1cc(C2CC(=O)Nc3c(-c4ccc(F)cc4)nsc32)cc2c1OCO2 (centres undefined)
- EC [1]: >4 µM
- Activity [2]: Active
- EC [3]: >4 µM
- inhibition of growth at 10 µM [4]: 10.1%
- EC [5]: >4 µM

SMILES: COc1cc(C2CC(=O)Nc3c(-c4ccc(Cl)cc4)nsc32)cc2c1OCO2 (centres undefined)
- EC [1]: >4 µM
- EC [3]: 2 µM
- inhibition of growth at 10 µM [4]: 17.8%
- solubility [6]: Insoluble
- EC [5]: >4 µM

SMILES: COc1ccc(-c2nsc3c2NC(=O)CC3c2cc3c(c(OC)c2OC)OCO3)cc1 (centres undefined)
- EC [1]: 2 µM
- Activity [7]: Active
- EC [3]: 0.2 µM
- inhibition of growth at 10 µM [4]: 26.9%
- EC [5]: >5 µM

SMILES: O=C1CC(c2ccc(F)cc2)c2snc(-c3ccc(F)cc3)c2N1 (centres undefined)
- EC [1]: 4 µM
- EC [3]: 1 µM
- inhibition of growth at 10 µM [4]: 4.2%
- solubility [6]: Insoluble
- EC [5]: >4 µM

SMILES: COc1cc(C2CC(=O)Nc3c(-c4ccc(F)cc4)nsc32)c(OC)c2c1OCO2 (centres undefined)
- EC [1]: >4 µM
- Activity [2]: Active
- EC [3]: >4 µM
- EC [5]: >4 µM

SMILES: COc1ccc(-c2nsc3c2NC(=O)CC3c2ccsc2)cc1 (centres undefined)
- EC [1]: 0.005 µM
- GI50 [8]: 302 nM
- Activity [9]: Active
- pIC50 [10]: 7.09
- Activity [11]: Active
- pIC50 [12]: 7.20
- pIC50 [13]: 6.87
- pIC50 [14]: 6.60
- pIC50 [15]: 6.73
- Activity [16]: Active
- pIC50 [17]: 6.93
- pIC50 [18]: 6.45
- EC [3]: 0.002 µM
- pIC50 [19]: 6.51
- Activity [20]: 30%
- pIC50 [21]: 7.63
- pIC50 [22]: 6.64
- pIC50 [23]: 6.72
- Activity [24]: Active
- Activity index [25]: 11.3
- Activity index [26]: 6.95
- Activity [27]: Active
- pIC50 [28]: 6.79
- EC [5]: 0.1 µM
- Activity [29]: Active
- pIC50 [30]: 6.82
- pIC50 [31]: 6.15
- pIC50 [32]: 6.49
- Activity [33]: Active

SMILES: COc1ccc(-c2nsc3c2NC(=O)CC3c2cc(OC)c3c(c2)OCO3)cc1 (centres undefined)
- EC [1]: >4 µM
- solubility [34]: Soluble
- EC [3]: >4 µM
- EC [5]: >4 µM

SMILES: COc1ccc(-c2nsc3c2NC(=O)CC3c2cccc(OC)c2)cc1 (centres undefined)
- EC [1]: 0.05 µM
- solubility [35]: Insoluble
- GI50 [8]: 1550 nM
- pIC50 [10]: 6.23
- GI50 [36]: 420 nM
- pIC50 [13]: 6.09
- pIC50 [14]: 5.70
- pIC50 [17]: 6.40
- EC [3]: 0.01 µM
- pIC50 [19]: 5.72
- pIC50 [21]: 6.55
- GI50 [37]: 3220 nM
- pIC50 [23]: 5.86
- pIC50 [28]: 6.18
- EC [5]: 0.1 µM
- pIC50 [30]: 5.83

SMILES: COc1ccc(-c2nsc3c2NC(=O)CC3c2ccc3c(c2)OCO3)cc1 (centres undefined)
- EC [1]: 0.1 µM
- GI50 [8]: 1550 nM
- solubility [38]: Insoluble
- GI50 [36]: 524 nM
- EC [3]: 0.01 µM
- GI50 [37]: 3040 nM
- EC [5]: 0.2 µM

SMILES: O=C1CC(c2ccc(F)cc2)c2snc(-c3cccc(F)c3)c2N1 (centres undefined)
- EC [1]: 4 µM
- Activity [7]: Active
- EC [3]: 1 µM
- EC [5]: >4 µM

SMILES: COc1cccc(C2CC(=O)Nc3c(-c4ccc(F)cc4)nsc32)c1 (centres undefined)
- EC [1]: 4 µM
- Activity [7]: Active
- EC [3]: 1 µM
- inhibition of growth at 10 µM [4]: 15.1%
- EC [5]: >4 µM

SMILES: COc1cccc(C2CC(=O)Nc3c(-c4cccc(F)c4)nsc32)c1 (centres undefined)
- EC [1]: 1 to 4 µM
- EC [3]: 0.5 µM
- inhibition of growth at 10 µM [4]: 9.4%
- solubility [6]: Insoluble
- EC [5]: >4 µM
